From ChEMBL document CHEMBL5537124, “Unexpected rearrangement of ivermectin in the synthesis of new derivatives with trypanocidal and antiplasmodial activities” (Eur J Med Chem, 2024)

Columns and labels:
Plasmodium berghei = assay: Antiplasmodial activity against luciferase-expressing Plasmodium berghei infected in human Huh-7 cells assessed as reduction in parasitic load pretreated for 1 hr with cells followed by parasite infection and measured 48 hrs post infection by firefly luciferase assay; assay type: functional, organism-based
Procedure, shortened: (§1)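 Huh7 hepatoma cells in RPMI-1640 with 10 % FCS, seeded at 1 × 10^4 per well and left overnight. Seven compound concentrations, serially diluted from 10 mM DMSO stocks, applied 1 h before infection; DMSO vehicle control. PbGFP-Luciferase sporozoites from An. stephensi salivary glands added 1:1, plates spun 1800 × g for 5 min. Confluency by AlamarBlue at 46 hpi; parasite load by firefly luciferase at 48 hpi. IC50 from nonlinear regression.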

[1] = tested on: Trypanosoma brucei brucei; assay: Trypanocidal activity against Trypanosoma brucei brucei 221a assessed as parasite growth inhibition measured after 24 hrs by resazurin dye based microplate reader analysis; assay type: functional
Procedure, shortened: (§2)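 Seeded at 1 × 10^4 mL-1 (T. b. brucei) or 5 × 10^4 mL-1 (HL-60) in Baltz medium with 16.7 % bovine serum and 0.9 % DMSO. Test compounds given as tenfold dilutions from 100 μM to 1 nM. Incubated at 37 °C, 5 % CO2. Resazurin added after 24 h, then a further 48 h. Absorbance read at 570/630 nm. GI50 obtained by linear interpolation; mean ± SD of three independent experiments.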

[2] = Selectivity index, ratio of GI50 for human HL-60 cells to GI50 for Trypanosoma brucei brucei 221a; assay type: toxicity; settings: for selectivity ratio: HL-60 cells versus Trypanosoma brucei brucei 221a, read-out: RatioGI50
Procedure, shortened: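 Ratio of GI50 for HL-60 to GI50 for T. b. brucei, both from the resazurin growth assay.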

Huh-7 = assay: Cytotoxicity against human Huh-7 cells infected with luciferase-expressing Plasmodium berghei assessed as effect on cell confluency pretreated for 1 hr followed by parasite infection and measured 46 hrs post infection by alamar blue staining based analysis; assay type: toxicity; settings: huh-7, 47 h; procedure, shortened: as §1
Trypanosoma cruzi = assay: Antitrypanosomal activity against trypomastigote form of Trypanosoma cruzi Dm28c expressing beta-galactosidase using chlorophenol red beta-D-galactopyranoside as enzyme substrate measured after 24 hrs by colorimetric analysis; assay type: functional, organism-based
HL-60 = assay: Cytotoxicity against human HL-60 cells assessed as cell growth inhibition measured after 24 hrs by resazurin dye based microplate reader analysis; assay type: toxicity; settings: hl-60, 24 h; procedure, shortened: as §2

Molecule | GI50 [1] [µM] | selectivity ratio [2] | other results
CC[C@H](C)[C@H]1O[C@]2(CC[C@@H]1C)C[C@@H]1C[C@@H](C/C=C(\C)[C@@H](O)[C@@H](C)/C=C/C=C3\CO[C@@H]4[C@H](O)[C@](C)(O)C=C(C(=O)O1)[C@]34O)O2 | 12.1 | 2.6 | IC50 (Plasmodium berghei; Plasmodium berghei, Huh-7): 2.85 µM; Activity (Huh-7): Non-Toxic
CC[C@H](C)[C@H]1O[C@]2(CC[C@@H]1C)C[C@@H]1C[C@@H](C/C=C(\C)[C@H](NC(=O)c3ccc(OC)c(OC)c3)[C@@H](C)/C=C/C=C3\CO[C@@H]4[C@H](O)C(C)=C[C@@H](C(=O)O1)[C@]34O)O2 | 5.8 | 5.6 | –
CC[C@H](C)[C@H]1O[C@]2(CC[C@@H]1C)C[C@@H]1C[C@@H](C/C=C(\C)[C@@H](O[C@H]3C[C@H](OC)[C@@H](O[C@H]4C[C@H](OC)[C@@H](O)[C@H](C)O4)[C@H](C)O3)[C@@H](C)/C=C/C=C3\CO[C@@H]4[C@H](O)[C@](C)(O)C=C(C(=O)O1)[C@]34O)O2 | 20 | 1.6 | IC50 (Plasmodium berghei; Plasmodium berghei, Huh-7): 4.72 µM; Activity (Huh-7): Non-Toxic
CC[C@H](C)[C@H]1O[C@]2(CC[C@@H]1C)C[C@@H]1C[C@@H](C/C=C(\C)[C@H](NC(=O)c3ccc(OC)c(O)c3)[C@@H](C)/C=C/C=C3\CO[C@@H]4[C@H](O)C(C)=C[C@@H](C(=O)O1)[C@]34O)O2 | 3.9 | 8.2 | –
CCCCCCCCCC(=O)N[C@H]1/C(C)=C/C[C@@H]2C[C@@H](C[C@]3(CC[C@H](C)[C@@H]([C@@H](C)CC)O3)O2)OC(=O)[C@@H]2C=C(C)[C@@H](O)[C@H]3OC/C(=C\C=C\[C@@H]1C)[C@]32O | 9.3 | 3.2 | –
CC[C@H](C)[C@H]1O[C@]2(CC[C@@H]1C)C[C@@H]1C[C@@H](C/C=C(\C)[C@H](NC(=O)COC)[C@@H](C)/C=C/C=C3\CO[C@@H]4[C@H](O)C(C)=C[C@@H](C(=O)O1)[C@]34O)O2 | 14.4 | 2.3 | –
CCC(=O)N[C@H]1/C(C)=C/C[C@@H]2C[C@@H](C[C@]3(CC[C@H](C)[C@@H]([C@@H](C)CC)O3)O2)OC(=O)[C@@H]2C=C(C)[C@@H](O)[C@H]3OC/C(=C\C=C\[C@@H]1C)[C@]32O | 7.4 | 4.3 | –
IVERMECTIN [listing 1 of 2 here] | – | – | EC50 (Trypanosoma cruzi): 10.4 µM; IC50 (Plasmodium berghei; huh-7): 0.911 µM; GI50 (HL-60): 31.3 µM; RatioGI50 [2]: 2.1; Activity (Huh-7): Non-Toxic
IVERMECTIN [listing 2 of 2 here] | 14.6 | – | –
CC[C@H](C)[C@H]1O[C@]2(CC[C@@H]1C)C[C@@H]1C[C@@H](C/C=C(\C)[C@H](NC(C)=O)[C@@H](C)/C=C/C=C3\CO[C@@H]4[C@H](O)[C@](C)(O)C=C(C(=O)O1)[C@]34O)O2 | 7.5 | 4.5 | IC50 (Plasmodium berghei; Plasmodium berghei, Huh-7): 0.379 µM; Activity (Huh-7): Non-Toxic
CC[C@H](C)[C@H]1O[C@]2(CC[C@@H]1C)C[C@@H]1C[C@@H](C/C=C(\C)[C@H](NC(=O)c3ccc(OC)c(OC)c3)[C@@H](C)/C=C/C=C3\CO[C@@H]4[C@H](O)[C@](C)(O)C=C(C(=O)O1)[C@]34O)O2 | 5 | 6.4 | –
CC[C@H](C)[C@H]1O[C@]2(CC[C@@H]1C)C[C@@H]1C[C@@H](C/C=C(\C)[C@H](NC(=O)C34CC5CC(CC(C5)C3)C4)[C@@H](C)/C=C/C=C3\CO[C@@H]4[C@H](O)[C@](C)(O)C=C(C(=O)O1)[C@]34O)O2 | 3 | 10.3 | –
CC[C@H](C)[C@H]1O[C@]2(CC[C@@H]1C)C[C@@H]1C[C@@H](C/C=C(\C)[C@H](NC(=O)C34CC5CC(CC(C5)C3)C4)[C@@H](C)/C=C/C=C3\CO[C@@H]4[C@H](O)C(C)=C[C@@H](C(=O)O1)[C@]34O)O2 | 19.1 | 1.6 | –
CC[C@H](C)[C@H]1O[C@]2(CC[C@@H]1C)C[C@@H]1C[C@@H](C/C=C(\C)[C@H](NC(=O)c3ccccc3)[C@@H](C)/C=C/C=C3\CO[C@@H]4[C@H](O)C(C)=C[C@@H](C(=O)O1)[C@]34O)O2 | 8.6 | 3.6 | –
CC[C@H](C)[C@H]1O[C@]2(CC[C@@H]1C)C[C@@H]1C[C@@H](C/C=C(\C)[C@H](NC(=O)CCl)[C@@H](C)/C=C/C=C3\CO[C@@H]4[C@H](O)C(C)=C[C@@H](C(=O)O1)[C@]34O)O2 | 0.063 | 47.6 | –
CC[C@H](C)[C@H]1O[C@]2(CC[C@@H]1C)C[C@@H]1C[C@@H](C/C=C(\C)[C@H](NC(=O)C(C)C)[C@@H](C)/C=C/C=C3\CO[C@@H]4[C@H](O)C(C)=C[C@@H](C(=O)O1)[C@]34O)O2 | 10.2 | 3.3 | –
Cc1ccc(C(=O)Nc2ccc(S(=O)(=O)O)c3cc(S(=O)(=O)O)cc(S(=O)(=O)O)c23)cc1NC(=O)c1cccc(NC(=O)Nc2cccc(C(=O)Nc3cc(C(=O)Nc4ccc(S(=O)(=O)O)c5cc(S(=O)(=O)O)cc(S(=O)(=O)O)c45)ccc3C)c2)c1 [SURAMIN] | 0.036 | > 2780 | –
CC[C@H](C)[C@H]1O[C@]2(CC[C@@H]1C)C[C@@H]1C[C@@H](C/C=C(\C)[C@@H](O)[C@@H](C)/C=C/C=C3\CO[C@@H]4[C@H](O)C(C)=C[C@@H](C(=O)O1)[C@]34O)O2 [IVM AGLYCONE] | 6.1 | 5.8 | IC50 (Plasmodium berghei; Plasmodium berghei, Huh-7): 5.45 µM; Activity (Huh-7): Non-Toxic
CCC(=O)N[C@H]1/C(C)=C/C[C@@H]2C[C@@H](C[C@]3(CC[C@H](C)[C@@H]([C@@H](C)CC)O3)O2)OC(=O)C2=C[C@@](C)(O)[C@@H](O)[C@H]3OC/C(=C\C=C\[C@@H]1C)[C@@]23O | 8.1 | 4.3 | –
CC[C@H](C)[C@H]1O[C@]2(CC[C@@H]1C)C[C@@H]1C[C@@H](C/C=C(\C)[C@H](NC(=O)c3ccco3)[C@@H](C)/C=C/C=C3\CO[C@@H]4[C@H](O)[C@](C)(O)C=C(C(=O)O1)[C@]34O)O2 | 4.7 | 7 | –
CC[C@H](C)[C@H]1O[C@]2(CC[C@@H]1C)C[C@@H]1C[C@@H](C/C=C(\C)[C@H](NC(=O)c3ccc(OC)c(O)c3)[C@@H](C)/C=C/C=C3\CO[C@@H]4[C@H](O)[C@](C)(O)C=C(C(=O)O1)[C@]34O)O2 | 4.1 | 8 | –
CC[C@H](C)[C@H]1O[C@]2(CC[C@@H]1C)C[C@@H]1C[C@@H](C/C=C(\C)[C@H](NC(=O)c3ccco3)[C@@H](C)/C=C/C=C3\CO[C@@H]4[C@H](O)C(C)=C[C@@H](C(=O)O1)[C@]34O)O2 | 10.2 | 3.1 | –
CC[C@H](C)[C@H]1O[C@]2(CC[C@@H]1C)C[C@@H]1C[C@@H](C/C=C(\C)[C@H](NC(=O)c3ccccc3)[C@@H](C)/C=C/C=C3\CO[C@@H]4[C@H](O)[C@](C)(O)C=C(C(=O)O1)[C@]34O)O2 | 4.3 | 7 | –
CC[n+]1c(-c2ccccc2)c2cc(N)ccc2c2ccc(N)cc21 [HOMIDIUM BROMIDE] | 0.086 | 67.4 | –
CC[C@H](C)[C@H]1O[C@]2(CC[C@@H]1C)C[C@@H]1C[C@@H](C/C=C(\C)[C@H](NC(=O)COC)[C@@H](C)/C=C/C=C3\CO[C@@H]4[C@H](O)[C@](C)(O)C=C(C(=O)O1)[C@]34O)O2 | 18.2 | 1.8 | –
CC[C@H](C)[C@H]1O[C@]2(CC[C@@H]1C)C[C@@H]1C[C@@H](C/C=C(\C)[C@H](NC(=O)C(C)C)[C@@H](C)/C=C/C=C3\CO[C@@H]4[C@H](O)[C@](C)(O)C=C(C(=O)O1)[C@]34O)O2 | 6.6 | 5.1 | –
CC[C@H](C)[C@H]1O[C@]2(CC[C@@H]1C)C[C@@H]1C[C@@H](C/C=C(\C)[C@H](NC(C)=O)[C@@H](C)/C=C/C=C3\CO[C@@H]4[C@H](O)C(C)=C[C@@H](C(=O)O1)[C@]34O)O2 | 5.5 | 5.8 | IC50 (Plasmodium berghei; Plasmodium berghei, Huh-7): 1.52 µM; Activity (Huh-7): Non-Toxic
CC[C@H](C)[C@H]1O[C@]2(CC[C@@H]1C)C[C@@H]1C[C@@H](C/C=C(\C)[C@H](NC(=O)CCl)[C@@H](C)/C=C/C=C3\CO[C@@H]4[C@H](O)[C@](C)(O)C=C(C(=O)O1)[C@]34O)O2 | 0.064 | 67.2 | –
CCCCCCCCCC(=O)N[C@H]1/C(C)=C/C[C@@H]2C[C@@H](C[C@]3(CC[C@H](C)[C@@H]([C@@H](C)CC)O3)O2)OC(=O)C2=C[C@@](C)(O)[C@@H](O)[C@H]3OC/C(=C\C=C\[C@@H]1C)[C@@]23O | 4.1 | 7.8 | –
